In ChEMBL document CHEMBL1136836, “Aryloxy cyclohexyl imidazoles: a novel class of antileishmanial agents” (Bioorg Med Chem Lett, 2009):
Converted amounts (≈) assume the structure as drawn.

Experiments:
[1] = test system: Leishmania donovani; experiment: Antileishmanial activity against Leishmania donovani extracellular promastigotes at 10 ug/ml after 72 hrs by luciferase activity-based drug susceptibility assay; assay type: functional
In short: (§1)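 Transgenic L. donovani promastigotes tested at various concentrations up to a maximum of 10 µg/ml, with sodium stibogluconate and pentamidine as reference drugs. IC50 derived by Probit analysis.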

[2] = test system: Leishmania donovani; experiment: Antileishmanial activity against Leishmania donovani intracellular amastigotes infected in mouse J774A1 cells after 48 hrs by luciferase activity-based drug susceptibility assay; assay type: functional, organism-based; details: for Activity: J774.A1; for IC50: J774.A1, 48 h
In short: (§2)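 Intracellular amastigotes of transgenic L. donovani in mouse J-774-A-1 macrophages, exposed to a range of concentrations up to a maximum of 10 µg/ml. Sodium stibogluconate and pentamidine served as reference drugs. IC50 calculated by Probit analysis.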

[3] = Cytotoxicity against mouse J774A1 cells after 48 hrs by Geimsa staining method; assay type: cell-based, J774.A1
In short: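 Mouse macrophage line J-774-A-1 used for the cytotoxicity read-out. CC50 is the concentration giving 50% inhibition of cell viability.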

[4] = test system: Leishmania donovani; experiment: Antileishmanial activity against Leishmania donovani intracellular amastigotes infected in mouse J774A1 cells at 10 ug/ml after 48 hrs by luciferase activity-based drug susceptibility assay; assay type: functional; details: for inhibition at 10 µg/mL: J774.A1, 48 h; in short: as §2
[5] = (§3) Selectivity index, ratio of CC50 for mouse J774A1 cells to IC50 for Leishmania donovani intracellular amastigotes infected in mouse J774A1 cells; assay type: functional, J774.A1
In short: (§4)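 SI is based on CC50 in J-774-A-1 macrophages and IC50 in the antileishmanial assay.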

[6] = test system: Leishmania donovani; experiment: Antileishmanial activity against Leishmania donovani extracellular promastigotes after 72 hrs by luciferase activity-based drug susceptibility assay; assay type: functional, organism-based; in short: as §1
[7] = test system: Leishmania donovani; experiment: Antileishmanial activity against Leishmania donovani infected in hamster assessed as inhibition of parasite growth at 50 mg/kg, ip for 10 days; assay type: functional; details: 240 h, route intraperitoneal
In short: (§5)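 L. donovani-infected hamster model. Dosing was intraperitoneal, 10 doses: test compounds at 50 mg/kg, sodium stibogluconate at 20 mg/kg, pentamidine at 40 mg/kg. Read-out is percent inhibition of parasites.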

[8] = test system: Leishmania donovani; experiment: Antileishmanial activity against Leishmania donovani infected in hamster assessed as inhibition of parasite growth at 20 mg/kg, ip for 10 days; assay type: functional, organism-based; design: dose 20 mg/kg; in short: as §5
[9] = test system: J774.A1; experiment: as §3; assay type: functional; in short: as §4
[10] = test system: Leishmania donovani; experiment: Antileishmanial activity against Leishmania donovani infected in hamster assessed as inhibition of parasite growth at 40 mg/kg, ip for 10 days; assay type: functional; details: 240 h, route intraperitoneal; in short: as §5

Row | Molecule | IC50 [2] [µg/mL] | IC50 [6] [µg/mL] | inhibition at 10 µg/mL [1] [%] | Activity [2] | CC50 at 48 h [3] [µg/mL] | inhibition at 10 µg/mL [4] [%] | Ratio CC50/IC50 [5] | Activity [6] | inhibition in vivo at 50 mg/kg [7] [%] | inhibition [1] [%] | inhibition [8] [%] | inhibition ([4]; J774.A1) [%] | Ratio CC50/IC50 [9] | inhibition in vivo at 40 mg/kg [10] [%]
1 | O=[N+]([O-])c1ccccc1O[C@H]1CCCC[C@@H]1Cn1ccnc1 | 6.72 (≈ 22.3 µM) | 4.23 (≈ 14 µM) | 100 | Dose-dependent effect | 63.1 (≈ 209 µM) | 100 | 9.39 | Dose-dependent effect | – | – | – | – | – | –
2 | O=[N+]([O-])c1ccc(OC2C(Cn3ccnc3)CCCC2Cn2ccnc2)c(C(F)(F)F)c1 (stereo not drawn) | 0.588 (≈ 1.31 µM) | 6.72 (≈ 15 µM) | 100 | Dose-dependent effect | 14.4 (≈ 32.1 µM) | 100 | 24.557 | Dose-dependent effect | – | – | – | – | – | –
3 | D-gluconic acid 2,4:2',4'-O-[oxybis(oxidostibylidyne)]bis-trisodium salt nonahydrate | – | – | – | Dose-dependent effect | – | – | – | Dose-dependent effect | – | 100 | 84.1 | 100 | 6.38 | –
4 | OC1C(Cn2ccnc2)CCCC1Cn1ccnc1 (stereo not drawn) | 10.8 (≈ 41.4 µM) | 9.4 (≈ 36.1 µM) | 100 | Dose-dependent effect | > 100 | 100 | >9.28 | Dose-dependent effect | – | – | – | – | – | –
5 | O=[N+]([O-])c1ccc(O[C@H]2CCCC[C@@H]2Cn2ccnc2)c(C(F)(F)F)c1 | 2.13 (≈ 5.77 µM) | 2.37 (≈ 6.42 µM) | 100 | Dose-dependent effect | 13.8 (≈ 37.5 µM) | 100 | 6.49 | Dose-dependent effect | – | – | – | – | – | –
6 | N=C(N)c1ccc(OCCCCCOc2ccc(C(=N)N)cc2)cc1 [PENTAMIDINE] | 12.1 (≈ 35.6 µM) | 0.643 (≈ 1.89 µM) | 100 | Dose-dependent effect | 31.3 (≈ 92 µM) | 100 | 2.58 | Dose-dependent effect | – | – | – | – | – | 92
7 | O=[N+]([O-])c1ccc(O[C@H]2CCCC[C@@H]2Cn2ccnc2)c(F)c1 | 0.71 (≈ 2.22 µM) | 1.08 (≈ 3.38 µM) | 100 | Dose-dependent effect | > 100 | 100 | >140.84 | Dose-dependent effect | 55.4 | – | – | – | – | –
8 | O=[N+]([O-])c1ccccc1OC1C(Cn2ccnc2)CCCC1Cn1ccnc1 (stereo not drawn) | 2.44 (≈ 6.39 µM) | 9.57 (≈ 25.1 µM) | 100 | Dose-dependent effect | 69.4 (≈ 182 µM) | 100 | 28.47 | Dose-dependent effect | – | – | – | – | – | –
9 | FC(F)(F)c1ccc(O[C@H]2CCCC[C@@H]2Cn2ccnc2)cc1 | 3.83 (≈ 11.8 µM) | 0.81 (≈ 2.5 µM) | 100 | Dose-dependent effect | 35.6 (≈ 110 µM) | 100 | 9.292 | Dose-dependent effect | – | – | – | – | – | –

Second part, led by results:

Row | IC50 [2] [µg/mL] | IC50 [6] [µg/mL] | Molecule | inhibition at 10 µg/mL [1] [%] | Activity [2] | CC50 at 48 h [3] [µg/mL] | inhibition at 10 µg/mL [4] [%] | Ratio CC50/IC50 [5] | Activity [6] | inhibition in vivo at 50 mg/kg [7] [%] | inhibition [1] [%] | inhibition [8] [%] | inhibition ([4]; J774.A1) [%] | Ratio CC50/IC50 [9] | inhibition in vivo at 40 mg/kg [10] [%]
10 | 4.57 (≈ 15.2 µM) | 0.82 (≈ 2.72 µM) | O=[N+]([O-])c1ccc(O[C@H]2CCCC[C@@H]2Cn2ccnc2)cc1 | 100 | Dose-dependent effect | 44.6 (≈ 148 µM) | 100 | 9.757 | Dose-dependent effect | – | – | – | – | – | –
11 | 3 (≈ 7.97 µM) | 2.06 (≈ 5.47 µM) | FC(F)(F)c1ccc(OC2C(n3ccnc3)CCCC2n2ccnc2)cc1 (stereo not drawn) | 100 | Dose-dependent effect | 96.4 (≈ 256 µM) | 100 | 32.143 | Dose-dependent effect | 36.8 | – | – | – | – | –
12 | 1.97 (≈ 5.16 µM) | 5.52 (≈ 14.5 µM) | O=[N+]([O-])c1ccc(OC2C(Cn3ccnc3)CCCC2Cn2ccnc2)cc1 (stereo not drawn) | 100 | Dose-dependent effect | 73.9 (≈ 194 µM) | 100 | 37.51 | Dose-dependent effect | 52 | – | – | – | – | –
13 | 1.13 (≈ 2.79 µM) | 3.28 (≈ 8.12 µM) | FC(F)(F)c1ccc(OC2C(Cn3ccnc3)CCCC2Cn2ccnc2)cc1 (stereo not drawn) | 100 | Dose-dependent effect | 94.5 (≈ 234 µM) | 100 | 83.6 | Dose-dependent effect | 51 | – | – | – | – | –
14 | 3.02 (≈ 8.13 µM) | 6.13 (≈ 16.5 µM) | O=[N+]([O-])c1ccc(OC2C(n3ccnc3)CCCC2n2ccnc2)c(F)c1 (stereo not drawn) | 100 | Dose-dependent effect | 90.6 (≈ 244 µM) | 100 | 30 | Dose-dependent effect | 56.7 | – | – | – | – | –
15 | 1.17 (≈ 2.93 µM) | 3.57 (≈ 8.94 µM) | O=[N+]([O-])c1ccc(OC2C(Cn3ccnc3)CCCC2Cn2ccnc2)c(F)c1 (stereo not drawn) | 100 | Dose-dependent effect | 39.4 (≈ 98.6 µM) | 100 | 33.64 | Dose-dependent effect | 77.9 | – | – | – | – | –
16 | 8.76 (≈ 24.8 µM) | 4.67 (≈ 13.2 µM) | O=[N+]([O-])c1ccc(OC2C(n3ccnc3)CCCC2n2ccnc2)cc1 (stereo not drawn) | 100 | Dose-dependent effect | > 100 | 100 | >11.4 | Dose-dependent effect | – | – | – | – | – | –
